According to ChEMBL document CHEMBL3872208, “Synthesis and pharmacological characterization of novel N-(trans-4-(2-(4-(benzo[d]isothiazol-3-yl)piperazin-1-yl)ethyl)cyclohexyl)amides as potential multireceptor atypical antipsychotics” (Eur J Med Chem, 2016):
Calls of active or inactive are those of the source. The calls are words filed in the database; no cut-off is given here.

Legend:
Rattus norvegicus [1] = assay: Reversal of PCP-induced hyperlocomotion activity in ip dosed Sprague-Dawley rat pretreated for 10 mins followed by PCP challenge measured after […]; format: functional, organism-based
Rattus norvegicus [2] = assay: Antipsychotic activity in Sprague-Dawley rat assessed as inhibition of conditioned avoidance behavior at 1.0 to 2.0 mg/kg, ip administered as single dose measured after 1 hr; format: functional, organism-based
Summary of the method: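 Male SD rats (150–180 g, 6 per group) trained in automated shuttle-boxes; only rats exceeding 80% avoidance were used. Single i.p. dose of 1.0 or 2.0 mg/kg given 1 h before a 20-trial session. Read-out is percentage of avoidance (mean ± SEM, n = 6), compared with the vehicle group.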

[3] = molecular target: T1, Muscarinic acetylcholine receptor M1 (Homo sapiens, UniProt P11229); assay: Displacement of [3H]pirenzepine from recombinant human M1 receptor expressed in CHO cell membranes at 1 uM after 60 mins by scintillation counting method relative to control; conditions: CHO cell membranes expressing recombinant human M1 receptor, probe [3H]pirenzepine
T1 sequence (P11229 whole entry): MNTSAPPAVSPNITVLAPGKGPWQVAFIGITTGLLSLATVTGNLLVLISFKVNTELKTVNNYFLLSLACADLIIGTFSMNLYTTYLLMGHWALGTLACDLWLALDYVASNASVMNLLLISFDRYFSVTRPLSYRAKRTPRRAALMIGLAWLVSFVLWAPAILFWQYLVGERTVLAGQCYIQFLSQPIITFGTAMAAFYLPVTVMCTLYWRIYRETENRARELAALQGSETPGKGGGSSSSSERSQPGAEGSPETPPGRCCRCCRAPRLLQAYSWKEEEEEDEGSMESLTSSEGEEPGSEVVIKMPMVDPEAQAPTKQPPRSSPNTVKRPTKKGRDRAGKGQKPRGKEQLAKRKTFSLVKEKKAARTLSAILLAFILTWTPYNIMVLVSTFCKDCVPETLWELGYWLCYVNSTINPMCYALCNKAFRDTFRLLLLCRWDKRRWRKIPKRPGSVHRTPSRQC
Summary of the method: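 Nonspecific binding defined with […]. Filtered on PEI-soaked GF/B and scintillation counted. Expressed as percent inhibition of control specific binding at a single test concentration.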

Rattus norvegicus [4] = assay: Toxicity in Sprague-Dawley rat assessed as cataleptogenic effect by measuring time spent in cataleptic position at 1 to 10 mg/kg, po measured after 0.5 to 2 hrs; format: organism-based; conditions: in vivo
Summary of the method: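 Male SD rats (180–250 g, n = 7) dosed orally at 1.0, 3.0 or 10.0 mg/kg. Forepaws placed on a bar 0.9 cm in diameter, 11 cm high, at 30, 60 and 120 min after dosing. Time held is expressed as a percentage of the 60 s maximum (mean ± SEM).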

Rattus norvegicus [5] = assay: Cognitive enhancement effect in Sprague-Dawley rat assessed as reversal of PCP-impaired performance by measuring increase in time spent exploring novel object in comparison to familiar object at 0.1 mg/kg, po administered 60 mins prior to test by novel object recognition assay
CHO = assay: Selectivity ratio of Ki for displacement of [3H]spiperone from recombinant human D2L receptor expressed in CHO cell membranes to Ki for displacement of [3H]methyl-spiperone from recombinant human D3 receptor expressed in CHO cell membranes
Summary of the method: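 D2L binding: CHO membranes (16 µg protein) with 0.3 nM [3H]methyl-spiperone in 50 mM Tris-HCl pH 7.4, 120 mM NaCl, 10 mM MgCl2, 1 mM EDTA, with butaclamol for nonspecific binding. D3 binding: membranes (8 µg) with 0.3 nM [3H]methyl-spiperone in the same Tris buffer with 5 mM KCl, 5 mM MgCl2, 5 mM EDTA, with (+)butaclamol for nonspecific binding. Both run 60 min at 22 °C, then GF/B filtration. Ki by Cheng–Prusoff; ratio is D2 Ki/D3 Ki.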

D(2) dopamine receptor = D(2) dopamine receptor (Homo sapiens, UniProt P14416); assay: Displacement of [3H]spiperone from recombinant human D2L receptor expressed in CHO cell membranes after 60 mins by scintillation counting method
Sequence of D(2) dopamine receptor (P14416 whole entry): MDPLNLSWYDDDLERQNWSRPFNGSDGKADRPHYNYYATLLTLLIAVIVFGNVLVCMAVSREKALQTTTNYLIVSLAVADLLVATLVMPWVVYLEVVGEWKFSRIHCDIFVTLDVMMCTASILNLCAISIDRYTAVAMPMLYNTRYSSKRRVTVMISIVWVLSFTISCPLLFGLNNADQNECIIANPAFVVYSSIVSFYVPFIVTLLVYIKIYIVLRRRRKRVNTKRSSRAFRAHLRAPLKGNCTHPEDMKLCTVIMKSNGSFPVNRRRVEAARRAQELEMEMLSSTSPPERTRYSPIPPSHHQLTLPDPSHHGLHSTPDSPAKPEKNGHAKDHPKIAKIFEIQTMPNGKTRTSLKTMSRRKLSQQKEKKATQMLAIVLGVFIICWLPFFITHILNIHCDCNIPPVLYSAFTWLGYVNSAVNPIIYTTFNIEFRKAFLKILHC

D(3) dopamine receptor = D(3) dopamine receptor (Homo sapiens, UniProt P35462); assay: Displacement of [3H]methyl-spiperone from recombinant human D3 receptor expressed in CHO cell membranes after 60 mins by scintillation counting method
Sequence of D(3) dopamine receptor (P35462 whole entry): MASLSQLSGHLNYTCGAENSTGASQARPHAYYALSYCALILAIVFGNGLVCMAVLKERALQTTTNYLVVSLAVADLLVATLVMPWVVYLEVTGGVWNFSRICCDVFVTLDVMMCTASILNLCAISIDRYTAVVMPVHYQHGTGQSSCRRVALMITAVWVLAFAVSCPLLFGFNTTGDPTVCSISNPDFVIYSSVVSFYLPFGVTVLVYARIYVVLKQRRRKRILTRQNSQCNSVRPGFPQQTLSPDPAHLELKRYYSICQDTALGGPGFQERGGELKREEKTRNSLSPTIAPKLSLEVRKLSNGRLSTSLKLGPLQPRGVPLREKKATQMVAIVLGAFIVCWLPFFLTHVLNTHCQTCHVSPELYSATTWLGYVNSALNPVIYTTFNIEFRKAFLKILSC

[6] = molecular target: T2, 5-hydroxytryptamine receptor 1A (Homo sapiens, UniProt P08908); assay: Displacement of [3H]8-OH-DPAT from recombinant human 5-HT1A receptor expressed in HEK293 cell membranes after 60 mins by scintillation counting method
T2 sequence (P08908 whole entry): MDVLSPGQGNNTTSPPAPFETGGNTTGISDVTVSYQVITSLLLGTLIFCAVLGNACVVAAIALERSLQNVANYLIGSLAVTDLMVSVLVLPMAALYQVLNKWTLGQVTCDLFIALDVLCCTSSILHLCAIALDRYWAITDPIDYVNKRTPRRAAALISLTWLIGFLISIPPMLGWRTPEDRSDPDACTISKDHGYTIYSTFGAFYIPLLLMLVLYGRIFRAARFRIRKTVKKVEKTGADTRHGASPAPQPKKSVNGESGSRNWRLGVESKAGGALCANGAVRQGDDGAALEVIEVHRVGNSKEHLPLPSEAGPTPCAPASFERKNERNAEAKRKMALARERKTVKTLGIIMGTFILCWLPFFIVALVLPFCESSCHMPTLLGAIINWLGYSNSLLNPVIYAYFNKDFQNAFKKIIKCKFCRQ

[7] = molecular target: 5-hydroxytryptamine receptor 2A (Homo sapiens, UniProt P28223); assay: Displacement of [3H]ketanserin from recombinant human 5-HT2A receptor expressed in HEK293 cell membranes after 60 mins by scintillation counting method
Sequence of 5-hydroxytryptamine receptor 2A (P28223 whole entry): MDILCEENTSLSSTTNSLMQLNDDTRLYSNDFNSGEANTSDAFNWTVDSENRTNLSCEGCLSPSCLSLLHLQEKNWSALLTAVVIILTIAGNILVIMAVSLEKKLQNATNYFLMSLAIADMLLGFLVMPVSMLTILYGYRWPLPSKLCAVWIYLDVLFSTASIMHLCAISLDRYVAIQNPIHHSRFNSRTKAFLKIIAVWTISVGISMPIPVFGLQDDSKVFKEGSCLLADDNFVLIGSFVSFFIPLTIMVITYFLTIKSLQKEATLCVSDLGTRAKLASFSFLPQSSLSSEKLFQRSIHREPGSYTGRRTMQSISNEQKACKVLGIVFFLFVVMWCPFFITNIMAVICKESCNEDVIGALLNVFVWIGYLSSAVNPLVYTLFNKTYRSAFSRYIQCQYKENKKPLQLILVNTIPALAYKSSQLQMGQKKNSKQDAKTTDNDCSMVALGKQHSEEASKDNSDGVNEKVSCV

[8] = Stability of compound; format: physicochemical

inhibition at 1 h, 1 µM [3] [%]	SMILES	Activity (Rattus norvegicus [1])	inhibition (Rattus norvegicus [2])	Activity (Rattus norvegicus [4])	Activity (Rattus norvegicus [5])	Ratio Ki (CHO)	Ki (D(2) dopamine receptor) [nM]	Ki (D(3) dopamine receptor) [nM]	Ki [6] [nM]	Ki [7] [nM]	Stability [8]
< 20	CN(C)C(=O)N[C@H]1CC[C@H](CCN2CCN(c3cccc(Cl)c3Cl)CC2)CC1 [CARIPRAZINE]	Dose-dependent effect	Active	Non-Toxic	Active	–	–	–	–	–	–
–	CCOC(=O)N[C@H]1CC[C@H](CCN2CCN(c3nsc4ccccc34)CC2)CC1	–	–	–	–	12.2	0.71	0.058	0.2	0.53	Unstable
